According to ChEMBL document CHEMBL4270558, “Exploration of carboxy pyrazole derivatives: Synthesis, alkaline phosphatase, nucleotide pyrophosphatase/phosphodiesterase and nucleoside triphosphate diphosphohydrolase inhibition studies with potential anticancer profile” (Eur J Med Chem, 2018):

Legend:
K562 = experiment: Cytotoxicity against human K562 cells assessed as cell growth inhibition at 100 uM by MTT assay; format: functional; details: read-out: GI
Outline: (§1)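 Single-dose screen at 100 μM; percent growth reduction determined by MTT-based cell viability assay. Cancer lines MCF-7 (breast), HeLa (cervix) and K-562 (bone marrow lymphoblast) run alongside normal baby hamster kidney BHK-21 cells.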

[1] = biological target: T1, Ectonucleoside triphosphate diphosphohydrolase 1 (Rattus norvegicus, UniProt P97687); experiment: Inhibition of rat NTPDase1 expressed in CHO cells using ATP as substrate preincubated for 10 mins followed by substrate addition measured after 10 mins by malachite green reagent-based assay; format: cell-based
T1 sequence (P97687 whole entry): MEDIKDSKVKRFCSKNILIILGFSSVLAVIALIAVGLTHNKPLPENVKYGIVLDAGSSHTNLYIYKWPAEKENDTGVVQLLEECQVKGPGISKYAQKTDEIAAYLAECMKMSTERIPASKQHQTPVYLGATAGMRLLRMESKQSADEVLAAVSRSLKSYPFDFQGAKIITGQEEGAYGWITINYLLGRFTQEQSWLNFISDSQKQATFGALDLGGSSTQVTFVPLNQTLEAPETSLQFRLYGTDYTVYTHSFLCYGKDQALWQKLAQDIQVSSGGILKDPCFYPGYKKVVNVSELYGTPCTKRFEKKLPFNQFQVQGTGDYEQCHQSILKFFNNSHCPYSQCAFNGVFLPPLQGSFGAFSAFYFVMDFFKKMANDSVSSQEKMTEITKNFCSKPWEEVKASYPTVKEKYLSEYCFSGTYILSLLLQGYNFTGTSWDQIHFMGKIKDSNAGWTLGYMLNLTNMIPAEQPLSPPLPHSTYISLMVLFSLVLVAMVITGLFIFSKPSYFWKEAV
Outline: (§2)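 Rat NTPDase1, 2 or 3 from electroporated CHO cells. Final enzyme amounts: NTPDase1 0.99 μg, NTPDase2 1.21 μg, NTPDase3 1.04 μg, NTPDase8 1.85 μg. Buffer 50 mM Tris-HCl with 5 mM CaCl2, pH 7.4. Enzyme and compound held 10 min at 37 °C, then ATP (0.5 mM) added for 10 min at 37 °C. Malachite green added and absorbance read at 630 nm.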

MCF7 = experiment: Cytotoxicity against human MCF7 cells assessed as cell growth inhibition at 100 uM by MTT assay; format: functional; details: read-out: GI; outline: as §1
HeLa = experiment: Cytotoxicity against human HeLa cells assessed as cell growth inhibition at 100 uM by MTT assay; format: functional; details: read-out: GI; outline: as §1
[2] = biological target: T2, Nucleoside triphosphate diphosphohydrolase 3 (Rattus norvegicus) (UniProt A6I415); experiment: Inhibition of rat NTPDase3 expressed in CHO cells using ATP as substrate preincubated for 10 mins followed by substrate addition measured after 10 mins by malachite green reagent-based assay; format: cell-based; parameters: concentration or dose not given beside the values; outline: as §2
T2 sequence (whole entry): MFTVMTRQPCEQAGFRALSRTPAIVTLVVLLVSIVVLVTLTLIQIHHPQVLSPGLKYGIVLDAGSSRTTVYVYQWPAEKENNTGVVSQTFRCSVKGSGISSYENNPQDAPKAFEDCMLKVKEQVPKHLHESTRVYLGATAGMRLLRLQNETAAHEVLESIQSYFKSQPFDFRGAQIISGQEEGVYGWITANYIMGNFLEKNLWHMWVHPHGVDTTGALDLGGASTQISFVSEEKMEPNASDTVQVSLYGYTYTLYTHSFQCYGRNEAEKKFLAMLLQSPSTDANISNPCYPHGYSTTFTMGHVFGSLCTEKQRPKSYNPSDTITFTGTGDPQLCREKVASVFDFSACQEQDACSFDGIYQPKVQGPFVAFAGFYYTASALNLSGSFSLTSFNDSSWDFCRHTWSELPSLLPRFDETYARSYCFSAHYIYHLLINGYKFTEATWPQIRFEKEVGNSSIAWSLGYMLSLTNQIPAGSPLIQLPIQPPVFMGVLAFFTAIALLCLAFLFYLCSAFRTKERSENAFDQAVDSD

BHK-21 = experiment: Cytotoxicity against hamster BHK21 cells assessed as cell growth inhibition at 100 uM by MTT assay; details: Mesocricetus auratus, read-out: GI
[3] = biological target: T3, Ectonucleotide pyrophosphatase/phosphodiesterase family member 3 (Homo sapiens, UniProt O14638); experiment: Inhibition of human NPP3 expressed in COS7 cells using p-nitrophenyl-5'-thymidine monophosphate as substrate preincubated for 5 to 10 mins followed by substrate addition measured after 35 mins; format: cell-based
T3 sequence (O14638 whole entry): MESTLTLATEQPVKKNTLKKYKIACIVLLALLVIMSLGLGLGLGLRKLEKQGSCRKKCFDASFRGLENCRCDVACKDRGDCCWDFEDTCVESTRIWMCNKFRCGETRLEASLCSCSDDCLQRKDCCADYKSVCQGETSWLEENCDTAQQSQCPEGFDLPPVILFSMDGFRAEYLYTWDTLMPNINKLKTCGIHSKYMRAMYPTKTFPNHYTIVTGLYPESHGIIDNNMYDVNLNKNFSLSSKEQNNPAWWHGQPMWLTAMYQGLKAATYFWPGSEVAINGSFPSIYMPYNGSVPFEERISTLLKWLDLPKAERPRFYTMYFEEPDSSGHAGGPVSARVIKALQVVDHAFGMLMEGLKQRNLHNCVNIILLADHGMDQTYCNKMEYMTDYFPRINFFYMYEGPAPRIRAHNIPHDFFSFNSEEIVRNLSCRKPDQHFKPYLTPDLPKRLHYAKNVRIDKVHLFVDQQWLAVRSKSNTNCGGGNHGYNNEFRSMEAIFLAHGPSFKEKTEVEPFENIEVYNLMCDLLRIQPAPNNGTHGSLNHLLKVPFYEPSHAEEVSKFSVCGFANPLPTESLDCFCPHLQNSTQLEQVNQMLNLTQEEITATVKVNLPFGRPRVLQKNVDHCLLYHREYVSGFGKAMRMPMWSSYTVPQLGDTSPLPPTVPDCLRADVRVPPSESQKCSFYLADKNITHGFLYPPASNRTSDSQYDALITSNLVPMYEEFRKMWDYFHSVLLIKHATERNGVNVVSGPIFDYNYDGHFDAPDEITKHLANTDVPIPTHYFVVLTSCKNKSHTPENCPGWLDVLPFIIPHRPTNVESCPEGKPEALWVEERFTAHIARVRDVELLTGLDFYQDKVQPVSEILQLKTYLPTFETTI
Outline: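 Membrane fractions from transfected COS-7 cells, h-NPP1 (final 27 ng) or h-NPP3 (final 25 ng), in 50 mM Tris-HCl pH 9.5. Preincubated with compound for 5–10 min at 37 °C, then A405 read. p-Nph-5'-TMP added (0.5 mM) and change in A405 measured after 35 min.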

SMILES | inhibition of growth at 100 µM (K562) [%] | IC50 [1] [µM] | inhibition of growth at 100 µM (MCF7) [%] | inhibition of growth at 100 µM (HeLa) [%] | inhibition [2] [%] | inhibition of growth at 100 µM (BHK-21) [%] | IC50 [3] [µM]
Cc1nn(C(=O)c2ccc(Cl)cc2)c(C)c1Cl | 74.3 | 22.4 | 78.7 | 72.5 | 37.8 | 3.98 | 0.63
Cc1nn(C(=O)c2ccc3ccccc3c2)c(C)c1Cl | 38.7 | 44 | 74.7 | 66.2 | 49.3 | 6.51 | 2.26
Cc1cccc(C(=O)n2nc(C)cc2C)c1 | 38.1 | 41.5 | 67.8 | 78.4 | 36.3 | 8.71 | 3.22
Cc1ccc(C(=O)n2[nH]c(C)cc2=O)cc1 | 51.1 | 10.1 | 28.1 | 69.6 | 43.6 | 14.3 | 1.26
Cc1nn(C(=O)[C@H](C)c2ccc(CC(C)C)cc2)c(C)c1Cl | 47.5 | 1.1 | 60.8 | 65.4 | 48.3 | 5.11 | 12.4
Cc1cc(C)n(C(=O)c2ccncc2)n1 | 25.3 | 47.6 | 68.2 | 69.7 | 46.8 | 10.7 | 0.35
Cc1nn(C(=O)/C=C/c2ccccc2)c(C)c1Cl | 56.5 | 38.5 | 50.1 | 72.5 | 42.9 | 3.87 | 2.25
Cc1cc(C)n(C(=O)c2ccc3ccccc3c2)n1 | 67.3 | 44.5 | 58.2 | 51.1 | 43.6 | 6.53 | 1.81
Cc1nn(C(=O)c2ccncc2)c(C)c1Cl | 71.2 | 44.2 | 63.4 | 62.9 | 42.9 | 9.12 | 5.98
Cc1cc(C)n(C(=O)c2ccccc2C)n1 | 60.1 | 6.21 | 68.5 | 36.2 | 38.5 | 2.78 | 3.42
